Data on four compounds can be found in PMC3004996 (Bioconjugate chemistry, 2010).

The test system of one data set is U87MG cells. Description: Cell binding and uptake study. The data set is classed as cell-based, human. The following applies: 5 × 10^5 U87MG cells, 1 μg c(RGDyK), 37 °C, 30, 60, 120 min. In a few lines:
(§1)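 Cells were suspended in integrin binding buffer (25 mM Tris pH 7.4, 150 mM NaCl, 2 mM CaCl₂, 1 mM MgCl₂, 1 mM MnCl₂, 0.1% BSA). They were incubated with the ⁶⁴Cu-labeled test peptide at 1.5 μCi/tube, with or without c(RGDyK). Cells were then washed three times with chilled PBS, pelleted and gamma-counted. Uptake is % of added radioactivity, in triplicate. U87MG were maintained in DMEM and MDA-MB-435 in L-15, each with 10% heat-inactivated FBS.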

Data set [1] is described as follows: In vivo metabolite analysis. The following applies: radio-HPLC and gamma counting. Also noted: species or system mouse. In a few lines: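 Female athymic nude mice bearing subcutaneous shoulder U87MG xenografts (~10⁷ cells; tumors 8–10 mm) were anesthetized and given 200–400 μCi of ⁶⁴Cu-labeled test peptide by tail vein, then euthanized. Blood and tumor were suspended in ~500 μL PBS plus 500–1000 μL DMF and homogenized by mortar and pestle. Homogenates were passed through a 0.2 μm filter. Filtrates were run on reversed-phase HPLC, with 30 s fractions gamma-counted (cpm).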

Data set [2] is described as follows: Stability in mouse serum, radio-HPLC. The data set is classed as in vitro ADME. The following applies: 50% mouse serum, 37 °C.
Data set [3] is described as follows: In vivo biodistribution, gamma counting of dissected tissue. The following applies: nude (nu/nu), mouse, iv, 100 uCi, total radioactivity. Put shortly: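 U87MG xenograft-bearing anesthetized nude mice received ~100 μCi (~0.5 nmol) of 64Cu/Cy5.5 dual-labelled test peptide by tail vein. They were euthanized at 1, 4 and 24 hr. Dissected tissues were weighed and gamma counted, calibrated against a pre-measured tracer aliquot, and normalized to whole body weight and residual tail activity. Values are %ID/g, mean and standard deviation of three mice.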

Data set [4] in a line: MicroPET imaging of MDA-MB-435 xenografts. In kind it is in vivo. To be noted: female, athymic nude (nu/nu), mouse, tumor (MDA-MB-435 xenograft), iv, total radioactivity. In a few lines:
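MDA-MB-435 cells were grown in Leibovitz L-15 with 10% FBS, and 5 × 10⁶ cells in PBS were implanted subcutaneously in the shoulder of 4-6-week female nude mice. At 8-10 mm tumor diameter, mice (n ≥ 3) received ~100 μCi (~0.5 nmol) labelled probe by tail vein. Imaging used microPET with 3 or 5 min static scans. ROI counts/g/min were converted to %ID/g assuming 1 g/mL, without attenuation correction. Blocking groups were co-injected with 330 μg unlabelled c(RGDyK).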

In another data set the test system is MDA-MB-435 cells. The experiment in a line: Cell binding and uptake study. The data set is classed as cell-based, human. To be noted: 5 × 10^5 MDA-MB-435 cells, 37 °C, 30, 60, 120 min. In a few lines: as §1
The conditions of data set [5]: 1 hr after injection into mice; cited from earlier work.
A further data set deals with U87MG tumor xenografts. The following applies: cited from earlier work.
The conditions of data set [6]: incubation in serum for 24 h; cited from earlier work.
A further data set deals with αvβ3 integrin (Homo sapiens, UniProt P05106+P06756). The following applies: read-out: KD for αvβ3 integrin; cited from earlier work.
Data set [7] addresses integrin αvβ3 (Homo sapiens) (UniProt P06756). The following applies: cited from earlier work.

Like-named read-outs stand apart in the source and are kept apart here. Bridge positions count the residues as written; N and C are the ends. Ends that are not written are not given here. Peptide text beside a SMILES is read from it. * marks the point of attachment. DOTA = O=C(O)CN1CCN(CC(=O)O)CCN(CC(=O)*)CCN(CC(=O)O)CC1

αvβ3 integrin, sequence (P06756 31-889 limits assumed): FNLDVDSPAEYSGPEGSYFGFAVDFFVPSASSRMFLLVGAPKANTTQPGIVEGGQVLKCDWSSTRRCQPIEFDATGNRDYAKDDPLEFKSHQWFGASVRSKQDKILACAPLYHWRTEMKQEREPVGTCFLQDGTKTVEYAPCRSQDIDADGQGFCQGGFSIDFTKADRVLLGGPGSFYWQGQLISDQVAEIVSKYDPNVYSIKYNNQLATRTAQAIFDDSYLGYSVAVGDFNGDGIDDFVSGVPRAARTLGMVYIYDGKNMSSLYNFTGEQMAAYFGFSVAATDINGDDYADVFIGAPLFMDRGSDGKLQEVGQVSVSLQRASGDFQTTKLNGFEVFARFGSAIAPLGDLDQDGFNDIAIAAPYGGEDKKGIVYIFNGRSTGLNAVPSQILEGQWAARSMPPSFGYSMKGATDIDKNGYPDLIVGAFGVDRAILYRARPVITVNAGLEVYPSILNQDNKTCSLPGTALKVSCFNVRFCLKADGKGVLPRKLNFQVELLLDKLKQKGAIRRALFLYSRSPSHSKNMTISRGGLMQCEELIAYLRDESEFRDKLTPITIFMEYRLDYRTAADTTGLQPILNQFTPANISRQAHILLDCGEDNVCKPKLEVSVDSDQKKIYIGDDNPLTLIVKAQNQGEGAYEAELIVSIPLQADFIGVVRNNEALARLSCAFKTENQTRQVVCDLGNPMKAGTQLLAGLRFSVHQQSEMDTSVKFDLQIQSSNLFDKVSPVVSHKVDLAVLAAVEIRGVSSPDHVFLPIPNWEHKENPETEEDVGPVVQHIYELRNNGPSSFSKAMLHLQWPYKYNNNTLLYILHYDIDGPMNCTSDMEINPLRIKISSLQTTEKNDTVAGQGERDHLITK
αvβ3 integrin, sequence (P06756 891-1048 partner limits assumed): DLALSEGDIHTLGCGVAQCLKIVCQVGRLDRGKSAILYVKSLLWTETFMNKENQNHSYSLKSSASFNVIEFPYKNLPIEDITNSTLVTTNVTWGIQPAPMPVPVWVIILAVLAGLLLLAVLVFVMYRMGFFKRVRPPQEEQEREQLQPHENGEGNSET
αvβ3 integrin, sequence (P05106 27-788): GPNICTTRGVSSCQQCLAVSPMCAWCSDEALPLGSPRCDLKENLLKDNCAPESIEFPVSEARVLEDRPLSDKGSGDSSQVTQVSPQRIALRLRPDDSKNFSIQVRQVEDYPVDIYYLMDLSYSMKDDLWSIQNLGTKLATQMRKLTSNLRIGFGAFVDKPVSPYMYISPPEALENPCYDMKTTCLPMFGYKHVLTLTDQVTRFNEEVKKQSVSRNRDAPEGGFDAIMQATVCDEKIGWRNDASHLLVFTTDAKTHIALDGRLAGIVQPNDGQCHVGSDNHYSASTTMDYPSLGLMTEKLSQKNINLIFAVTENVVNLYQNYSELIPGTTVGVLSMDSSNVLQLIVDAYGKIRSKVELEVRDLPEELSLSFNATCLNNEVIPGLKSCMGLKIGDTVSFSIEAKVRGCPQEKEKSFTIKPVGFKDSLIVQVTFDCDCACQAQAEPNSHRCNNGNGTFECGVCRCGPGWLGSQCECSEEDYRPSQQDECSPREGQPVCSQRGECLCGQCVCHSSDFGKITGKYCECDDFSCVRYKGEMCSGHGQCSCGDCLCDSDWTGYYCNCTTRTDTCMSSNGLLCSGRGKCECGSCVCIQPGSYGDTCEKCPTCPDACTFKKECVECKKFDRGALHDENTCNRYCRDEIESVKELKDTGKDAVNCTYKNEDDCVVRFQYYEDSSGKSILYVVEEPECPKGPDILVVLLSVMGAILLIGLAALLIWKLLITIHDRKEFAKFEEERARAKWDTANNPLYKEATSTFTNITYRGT
echistatin, sequence (P17347 131-179): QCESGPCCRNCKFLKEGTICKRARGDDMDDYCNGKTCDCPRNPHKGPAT
integrin αvβ3 (Homo sapiens), sequence (P06756 31-1048, chain 1 of 2): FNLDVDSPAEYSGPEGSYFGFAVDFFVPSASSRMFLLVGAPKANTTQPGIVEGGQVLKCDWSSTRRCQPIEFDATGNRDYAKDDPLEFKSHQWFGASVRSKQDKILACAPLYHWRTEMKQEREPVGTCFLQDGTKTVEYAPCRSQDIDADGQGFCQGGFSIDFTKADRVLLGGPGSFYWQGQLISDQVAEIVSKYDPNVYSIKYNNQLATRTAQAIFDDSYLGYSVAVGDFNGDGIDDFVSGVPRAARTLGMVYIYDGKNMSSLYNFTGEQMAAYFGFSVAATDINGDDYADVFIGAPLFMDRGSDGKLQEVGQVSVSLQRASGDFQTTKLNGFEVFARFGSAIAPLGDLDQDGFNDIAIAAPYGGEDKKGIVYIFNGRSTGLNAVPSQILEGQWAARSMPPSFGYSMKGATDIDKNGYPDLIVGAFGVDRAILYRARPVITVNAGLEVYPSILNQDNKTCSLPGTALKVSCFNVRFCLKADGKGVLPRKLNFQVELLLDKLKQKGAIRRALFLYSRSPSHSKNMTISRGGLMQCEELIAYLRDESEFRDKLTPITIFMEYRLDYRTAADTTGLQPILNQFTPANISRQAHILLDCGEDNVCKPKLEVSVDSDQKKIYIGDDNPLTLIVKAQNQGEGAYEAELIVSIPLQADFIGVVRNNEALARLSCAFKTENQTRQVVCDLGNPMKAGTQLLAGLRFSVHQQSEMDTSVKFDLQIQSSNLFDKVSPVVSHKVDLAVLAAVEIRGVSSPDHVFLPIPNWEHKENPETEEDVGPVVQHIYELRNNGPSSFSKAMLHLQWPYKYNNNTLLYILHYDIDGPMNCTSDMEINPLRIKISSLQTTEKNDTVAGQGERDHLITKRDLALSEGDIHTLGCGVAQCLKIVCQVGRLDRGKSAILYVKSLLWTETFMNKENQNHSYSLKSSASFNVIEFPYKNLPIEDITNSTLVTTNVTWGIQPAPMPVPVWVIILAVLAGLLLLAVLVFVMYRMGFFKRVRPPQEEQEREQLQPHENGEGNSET
integrin αvβ3 (Homo sapiens), sequence (P05106 27-788, chain 2 of 2, further chain): as the sequence (P05106 27-788) above

What is called tissue uptake is the percentage of the injected dose found per gram of tissue. Consider `CCN1C(=CC=CC=CC2=[N+](CCCCCC(=O)NCCCC[C@H](NC(=O)CN3CCN(CC(=O)O)CCN(CC(=O)O)CCN(CC(=O)O)CC3)C(=O)NCC(=O)NCC(=O)N[C@@H](Cc3ccc(O)cc3)C(=O)NCC(=O)N[C@H]3CSSC[C@@H]4NC(=O)CNC(=O)[C@H](C)NC(=O)[C@H](CC(C)C)NC(=O)[C@@H]5CSSC[C@@H](C(=O)NCC(N)=O)NC(=O)[C@H](Cc6ccccc6)NC(=O)CNC(=O)[C@H](CC(N)=O)NC(=O)[C@@H]6CCCN6C(=O)CNC(=O)[C@H](CSSC[C@H](NC(=O)[C@H](CO)NC(=O)[C@H]([C@@H](C)O)NC(=O)[C@@H]6CCCN6C(=O)[C@H](C)NC(=O)[C@H](Cc6c[nH]c7ccccc67)NC(=O)[C@H](CC(=O)O)NC(=O)CNC(=O)[C@H](CCCNC(=N)N)NC(=O)CNC(=O)[C@H](CCC(N)=O)NC(=O)[C@@H]6CCCN6C3=O)C(=O)N[C@@H](CO)C(=O)N[C@@H](CCC(N)=O)C(=O)N[C@@H](CC(=O)O)C(=O)N[C@@H](CO)C(=O)N[C@@H](CC(=O)O)C(=O)N5)NC(=O)[C@H](C(C)C)NC4=O)c3ccc4c(S(=O)(=O)[O-])cc(S(=O)(=O)O)cc4c3C2(C)C)C(C)(C)c2c1ccc1c(S(=O)(=O)O)cc(S(=O)(=O)O)cc21` (single isomer, unassigned) [^64Cu-DOTA/Cy5.5-2.5D, ^64Cu-DOTA-Lys(Cy5.5)-Gly-Gly-Tyr-2.5D, metal not drawn], for which the “Cell binding and uptake with excess c(RGDyK)” value in the data set on U87MG cells and with MDA-MB-435 cells (1 μg c(RGDyK)) was “blocked” each time. Also, the “In vivo metabolic stability in tumor” value in data set [1] (U87MG tumor 1 hr post injection) is recorded as “significant breakdown of probe”. The “In vivo metabolic stability in kidney” value in data set [1] (kidney 1 hr post injection) is reported as “intact probe was not able to be recovered”. The “In vivo metabolic stability in liver” value in data set [1] (liver 1 hr post injection) was “intact probe was not able to be recovered”. Besides, the entries for the “Stability in mouse serum” value in [2] (1 hr) and in [2] (24 hr) were “minimal probe degradation” and “intact probe was unrecoverable”, respectively. Also, the tissue uptake in [3] (kidney, Kidney uptake, for 1-4 hr post injection, approximate) was about 80 %ID/g; in data set [3] (liver, Liver uptake, at 1-24 hr post injection), 4 to 7 %ID/g; in data set [3] (liver, Liver uptake, at 1 and 4 hr post injection), 4 to 7 %ID/g. Besides, the tissue uptake at 1 h in data set [4] (100 uCi) worked out at 1.33 ± 0.02 %ID/g; in [4], 0.82 ± 0.05 %ID/g. The tissue uptake at 24 h in [4] (100 uCi) came out at 1.01 ± 0.1 %ID/g; in data set [4] it was 0.6 ± 0.09 %ID/g. The “Cell binding and uptake, versus U87MG cells” value with MDA-MB-435 cells (1.5 μCi/tube, IBB, gamma counter, triplicate) is listed as “lower levels of probe uptake”.

For the compound `CC(C)C[C@@H]1NC(=O)[C@@H]2CSSC[C@@H](C(=O)NCC(N)=O)NC(=O)[C@H](Cc3ccccc3)NC(=O)CNC(=O)[C@H](CC(N)=O)NC(=O)[C@@H]3CCCN3C(=O)CNC(=O)[C@@H]3CSSC[C@H](NC(=O)[C@H](CO)NC(=O)[C@H]([C@@H](C)O)NC(=O)[C@@H]4CCCN4C(=O)[C@H](C)NC(=O)[C@H](Cc4c[nH]c5ccccc45)NC(=O)[C@H](CC(=O)O)NC(=O)CNC(=O)[C@H](CCCNC(=N)N)NC(=O)CNC(=O)[C@H](CCC(N)=O)NC(=O)[C@@H]4CCCN4C(=O)[C@@H](NC(=O)CNC(=O)CN4CCN(CC(=O)O)CCN(CC(=O)O)CCN(CC(=O)O)CC4)CSSC[C@H](NC(=O)CNC(=O)[C@H](C)NC1=O)C(=O)N[C@@H](C(C)C)C(=O)N3)C(=O)N[C@@H](CO)C(=O)N[C@@H](CCC(N)=O)C(=O)N[C@@H](CC(=O)O)C(=O)N[C@@H](CO)C(=O)N[C@@H](CC(=O)O)C(=O)N2` [^64Cu-DOTA-2.5D, metal not drawn] ({DOTA}-GCPQGRGDWAPTSCSQDSDCLAGCVCGPNGFCG-NH2; disulfide 2-24, 14-26, 20-32), the “In vivo metabolic stability in blood, tumor and kidneys” value in [5] is recorded as “recovered intact”. In the data set on U87MG tumor xenografts (1 to 4 hr post injection, previously observed), the Liver uptake is 1-2 %ID/g. Further, the Kidney uptake is listed as 8.08 ± 0.67 %ID/g in the data set with U87MG tumor xenografts (1 hr post injection), 2.69 ± 0.48 %ID/g in the data set on U87MG tumor xenografts (4 hr post injection) and 1.25 ± 0.11 %ID/g in the data set on U87MG tumor xenografts (24 hr post injection). Further, the Stability in serum entry in [6] is “only minimal fragmentation”.

What is called Kd is the equilibrium constant for the complex coming apart. As for “ECESGPCCRNCKFLKEGTICKRARGDDMDDYCNGKTCDCPRNPHKGPAT (disulfide 2-11, 7-32, 8-37, 20-39 (inferred)) [Echistatin]”, the dissociation constant Kd at αvβ3 integrin was about 400 pM.

Turning to echistatin (from UniProt P17347), the Kd in data set [7] is 400 pM.
